Sampled rows, rich in hits. Any-hit rate of the full collection: about 1.7%.
Runt-CBFb FRET: inhibitors of human RUNX1 Runt domain binding to CBFb; 220,000 compounds, 0.46% hits; AID 1496; inhibition, % at 20 µM; Cerulean-Runt/Venus-CBFb FRET ratio 530/480, 1 h;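 active = inhibition over about 50% at 20 µM in the single-dose screen, limit read from the data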;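 also: 0% = DMSO wells and 100% = excess unlabeled CBFb competitor control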
Target sequence (Q01196 whole entry, looked up, the tested form may be a part): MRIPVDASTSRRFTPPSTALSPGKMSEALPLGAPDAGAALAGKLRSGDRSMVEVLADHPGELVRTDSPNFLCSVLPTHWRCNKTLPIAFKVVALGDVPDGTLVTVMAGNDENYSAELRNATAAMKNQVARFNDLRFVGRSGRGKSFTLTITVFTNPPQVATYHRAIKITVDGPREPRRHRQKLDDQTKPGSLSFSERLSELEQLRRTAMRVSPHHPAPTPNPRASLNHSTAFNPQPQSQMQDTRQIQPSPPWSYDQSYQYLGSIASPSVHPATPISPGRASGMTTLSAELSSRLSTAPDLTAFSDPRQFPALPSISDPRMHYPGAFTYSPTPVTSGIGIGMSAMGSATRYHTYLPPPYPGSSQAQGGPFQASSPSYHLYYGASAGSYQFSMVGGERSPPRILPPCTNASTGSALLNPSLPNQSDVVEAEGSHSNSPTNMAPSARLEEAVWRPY
Target sequence (Q13951 whole entry, looked up, the tested form may be a part): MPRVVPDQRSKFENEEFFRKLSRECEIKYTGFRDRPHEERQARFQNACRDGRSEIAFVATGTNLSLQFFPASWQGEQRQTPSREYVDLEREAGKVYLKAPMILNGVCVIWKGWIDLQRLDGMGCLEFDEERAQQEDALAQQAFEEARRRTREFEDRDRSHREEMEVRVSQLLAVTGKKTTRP
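System: Cerulean-labeled Runt domain protein | Quantity: 100 nM of each labeled protein | Schedule: 1 h compound exposure, room temperature | Detection: Fluorescence energy transfer, 422 nm excitation, 530/480 nm emission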
Hck Nef HTS: blocks Nef-activated human Hck kinase | 220,000 compounds, 0.68% hits | P08631 | Recombinant Hck-YEEI plus Nef, Z-Lyte FRET kinase assay | inhibition, % at 20 µM;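 active = Hck-Nef kinase inhibition above about 50%, limit read from the data; inactive = inhibition below that limit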;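 also: 0% = DMSO with Hck plus Nef and 100% = Hck alone without Nef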
RanGTP-Imp inh: inhibitors of RanGTP-importin-beta interaction, primary screen, biochemical, FRET, CFP-Ran, YFP-importin-beta, homogeneous. AID 2216. inhibition, % (no concentration beside the values). 300,000 compounds, 1.1% hits. cell-free CFP-Ran/YFP-importin-beta FRET ratio;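 active = more than half of the replicate wells show a fall in the fluorescence ratio signal beyond about 16%, limit read from the data, passing the limit was not always enough; inconclusive = exactly half of the replicate wells pass the set limit; inactive = fewer than half of replicates pass the limit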;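 also: 0% = DMSO wells and 100% = Ran loaded with GDP instead of GTP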
Runt-SMMHC FRET: inhibitors of human RUNX1 Runt domain binding to CBFb-SMMHC. Cerulean-Runt/Venus-CBFb-SMMHC FRET ratio 530/480, 1 h. 220,000 compounds, 0.74% hits. inhibition, % at 20 µM. Q01196+Q13951;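 active = mean inhibition across duplicate retests at 20 µM reaching about 50%, limit read from the data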;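 also: 0% = DMSO wells and 100% = wells with excess untagged CBFb-SMMHC; inhibitors lower the FRET ratio by blocking Runt binding to CBFb-SMMHC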
YIC FRET counter: counter-screen: alters YIC FRET probe signal. shares compounds with RanGTP-Imp inh. Purified YIC probe, intramolecular FRET ratio YFP/CFP. IC50, µM. 1,000 compounds, 40% hits. AID 435026;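 active = fitted half-maximal inhibitory concentration no more than tenfold above the top dose tested; inconclusive = flat fit with 30 to 70% activity, or poor fit; inactive = half-maximal concentration beyond tenfold above the top dose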
Active calls of the source: *; ? = inconclusive; / = no result shown.

SMILES	Runt-CBFb FRET	Hck Nef HTS	RanGTP-Imp inh	Runt-SMMHC FRET	YIC FRET counter
COc1ccc(OCCOC(=O)c2nc3nccc(C)n3n2)cc1	-2	19	-1	0	/
CC(=O)c1ccc(S(=O)(=O)N2CCN(C(=O)CSC(=S)N3CCCC3)CC2)cc1	/	/	2	/	/
CCN1CCN(CC(=O)Nc2sc3c(c2C#N)CCC(C)C3)CC1 (centres undefined)	1	4	-3	-3	/
Cc1ccc(Cn2c(=N)c(C(=O)NCCN3CCOCC3)cc3c(=O)n4ccccc4nc32)cc1	/	/	-1	/	/
CCCCn1c(N)c(N(CCOC)C(=O)CN2C(=O)c3ccccc3C2=O)c(=O)[nH]c1=O	/	/	6	/	/
CCOc1ccccc1CN1CCC(N2CCOCC2)CC1	/	/	-4	/	/
O=C(C1CC1)N1CCc2cc(S(=O)(=O)NCc3ccccc3)ccc21	/	/	-5	/	/
O=C(Cn1c2ccccc2c(=O)c2ccccc21)Nc1ccccc1F	119*	16	36*	83	6.6*
O=C1c2cccnc2C(=O)N1Cc1ccc(S(=O)(=O)NCc2ccco2)s1	/	/	4	/	/
OCCNc1nc(-c2ccccc2)nc2ccccc12	1	26	17*	2	>50
Clc1ncnc2scc(-c3ccc(Br)cc3)c12	1	-2	3	-3	/
COc1cc2c(cc1OC)CN(Cc1ccccc1)CC2	/	/	18*	/	>50
CO/N=C\c1cc(C(=O)c2ccc(Cl)cc2Cl)cn1C	0	-31	32*	3	>50
C=C(C)COc1ccc2c(C)c(CC(=O)N3C[C@H]4C[C@@H](C3)c3cccc(=O)n3C4)c(=O)oc2c1C	/	/	9	/	/
CCCCn1c(NC(=O)CC)c(C#N)c2nc3ccccc3nc21	4	23	5	11	/
O=C(NC(Cc1ccccc1)C(=O)O)/C(=C/c1cccc([N+](=O)[O-])c1)NC(=O)c1cccc(Br)c1 (centres undefined)	/	/	1	/	/
O=C(NNc1c2ccccc2nc2ccccc12)C(O)c1ccccc1 (centres undefined)	9	23	34*	14	>50
CC(C)NC(=O)C1CC=CCC1C(=O)O (centres undefined)	0	4	25*	2	>50
O=S(=O)(Nc1nc2ccccc2nc1-[n+]1cccc(N=C([O-])c2ccccc2Cl)c1)c1ccccc1	48	11	24*	75*	6.7*
Cc1ccc(S(=O)(=O)c2cc3c(=O)n4cccc(C)c4nc3n(C3CCCCC3)c2=N)cc1	/	/	34*	/	3.9*
CCOc1ccc2[nH]c(C)c(CN3CCOCC3)c(=O)c2c1	-2	0	6	2	/
COc1ccc2nc(C(F)(F)Cl)c(C#N)c(N)c2c1	-1	10	3	0	/
COc1ccc(-n2c(C)cc(/C=C3/SC(=S)N(C)C3=O)c2C)cc1	-7	3	23*	-51	>50
O=C(c1cc2c(=O)n3ccccc3nc2s1)N1CCN(c2cccc(Cl)c2)CC1	/	/	29*	/	>50
COc1ccc(C(=O)Nc2sc3c(c2C#N)CCN(C(C)=O)C3)cc1	41	26	42*	62*	>50
SMILES	Runt-CBFb FRET	Hck Nef HTS	RanGTP-Imp inh	Runt-SMMHC FRET	YIC FRET counter
CCC(C)NC(=O)CSc1nnc(-c2cc(OC)c(OC)c(OC)c2)c(-c2cc(OC)c(OC)c(OC)c2)n1 (centres undefined)	/	/	4	/	/
CCOC(=O)c1ccc(NC(=O)CSc2nnc(C3CCCCC3)n2C)cc1	-1	16	16*	-4	>50
Cc1ccc(Cn2ccc(NC(=O)c3noc4c3CCc3ccccc3-4)n2)cc1	2	-3	33*	-6	>50
CC(=O)N1CCc2c(sc(NC(=O)CCS(=O)(=O)c3ccc(C)cc3)c2C#N)C1	/	/	2	/	/
COC(=O)c1ccc2c(CCO)c[nH]c2c1	/	/	-2	/	/
O=C(C1CCCCC1)N1CCc2ccccc21	1	22	-1	0	/
O=C(CSc1ncccn1)NCC1CCCO1 (centres undefined)	/	/	3	/	/
Cc1cc(C)c(C)c(S(=O)(=O)N2CCC(C(=O)NCC(c3ccccc3)N(C)C)CC2)c1C (centres undefined)	/	/	2	/	/
COc1ccccc1C(=O)Nc1ccccc1SC(=O)c1ccccc1OC	/	/	-4	/	/
Cc1ccc(C(=O)N2CC(C)CC(C)C2)cc1NC1=NC2CS(=O)(=O)CC2S1 (centres undefined)	/	/	-2	/	/
COc1cccc(NC(=O)c2cc(OC)c(OC)c(OC)c2Br)c1	-1	2	7	-10	/
CCCCn1c(O)c(/C=C/C=C/C=Nc2ccccc2)sc1=S	1	45	4	-19	/
CCN1CCc2c(sc(N)c2C#N)C1	43	9	34*	110*	18*
O=C1C=C(Nc2ccc(Cl)cc2Cl)CC(c2ccco2)C1 (centres undefined)	1	9	24*	3	>50
O=C(COC(=O)c1cccnc1Nc1ccccc1F)NCCN1C(=O)CSC1=O	1	1	27*	-3	>50
Cc1cccc(NC(=O)CCC(=O)c2cccs2)n1	/	/	0	/	/
Cc1ccc(-c2c(C#N)c(N)nc3c2CCCC3)s1	7	0	22*	7	27*
Cc1ccc(-c2nc(N)c3c(-c4ccc(C)cc4)nn(C(C)(C)C)c3n2)cc1	1	0	1	-1	/
COc1cc(C(=O)NCCCNc2nc3c(C)cc(C)cc3cc2C#N)cc(OC)c1OC	16	34	2	23	/
Cc1cc(C)c(S(=O)(=O)N(C)CC(N)=O)c(C)c1	-2	0	17*	-6	>50
COC(=O)/C(C#N)=C/c1c(Oc2cc(C)cc(C)c2)nc2c(C)cccn2c1=O	-64	-1	7	-245	/
O=c1cc(N2CCc3ccccc3C2)[nH]c(=O)n1C1CCCCC1	0	0	54*	2	>50
c1ccc(-n2nnnc2-c2cnc(-c3cccnc3)nc2-c2cccs2)cc1	-3	-5	17*	-2	>50
COc1ccc2cc(C(C)=O)c(=O)oc2c1	19	4	19*	62*	35*
CCC(=O)c1cc2c(C)cc(=O)oc2c(C)c1O	27	-1	2	65	/
SMILES	Runt-CBFb FRET	Hck Nef HTS	RanGTP-Imp inh	Runt-SMMHC FRET	YIC FRET counter
O=c1c2ccccc2sc2ccc(C#CC3(O)CCCCC3)cc12	/	/	30*	/	22*
COc1cc2c(cc1OC)CN(Cc1cc(OC)c(O)c(OC)c1)CC2	4	25	-1	6	/
CC1CCN(c2cc(=O)n(C3CCCCC3)c(=O)[nH]2)CC1	1	1	31*	0	>50
O=C(Oc1ccc2c3c(c(=O)oc2c1)CCCC3)c1ccco1	130*	32	17*	166*	20*
CC(C)OCCCNC(=O)CCSc1ccc(Cl)cc1	1	-1	27*	-2	>50
O=C(N/N=C/c1ccc2c(c1)OCO2)c1ccccn1	1	0	3	1	/
CCOC(=O)c1c(S(=O)(=O)NC2CCN(C(=O)OCC)CC2)c(C)n(C)c1C	/	/	6	/	/
Cc1cccc2cc(C#N)c(NCCNC(=S)NCCCN3CCOCC3)nc12	40	15	19*	64*	48*

Screens (PubChem)
